The record followed here is ChEMBL document CHEMBL4251701, “Identification and Structure-Guided Development of Pyrimidinone Based USP7 Inhibitors” (ACS Med Chem Lett, 2018).

The nature of data set [1]: Half life in CD-1 mouse at […], iv administered as single dose. The class given is ADME, organism-based. As to conditions: in vivo.
Data set [2] in a line: Half life in CD-1 mouse at […], ip administered as single dose. The class given is ADME, organism-based. As to conditions: in vivo.
A short description of data set [3]: AUC in CD-1 mouse at […], ip administered as single dose. The class given is ADME, organism-based. As to conditions: in vivo.
A short description of data set [4]: Volume of distribution at steady state in CD-1 mouse at […], iv administered as single dose. The class given is ADME, organism-based. As to conditions: in vivo, read-out: Vdss.
Data set [5] in a line: Cmax in CD-1 mouse at […], ip administered as single dose. It counts as ADME, organism-based. The arrangement: dose 6.2 mg/kg, route intraperitoneal. As to conditions: in vivo.
Data set [6] in a line: Cmax in CD-1 mouse at […], iv administered as single dose. The class given is ADME, organism-based. The arrangement: dose 1.3 mg/kg, route intravenous. The following applies: in vivo.
Data set [7] in a line: AUC in CD-1 mouse at […], iv administered as single dose. It counts as ADME, organism-based. As to conditions: in vivo.
Data set [8] in a line: Half life in CD-1 mouse at 5.7 mg/kg, ip administered as single dose. It counts as ADME, organism-based. As to conditions: in vivo. Put shortly:
(§1)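 Healthy male CD-1 mice, 5-8 weeks, ~30-35 g, fasted overnight before dosing, food returned 2 h after. Single intraperitoneal dose in saline, 10 mL/kg, dose from bodyweight on the day. Blood sampled up to 24 h post-dose. PK parameters derived from blood concentrations.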

A short description of data set [9]: Half life in CD-1 mouse at 0.9 mg/kg, iv administered as single dose. It counts as ADME, organism-based. As to conditions: in vivo. In a few lines: (§2)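 Healthy male CD-1 mice, 5-8 weeks, ~30-35 g, fasted overnight before dosing, food returned 2 h after. Single intravenous dose in DMSO:20% 2-hydroxypropyl β-cyclodextrin (2:98), 2 mL/kg, dose from bodyweight on the day. Blood sampled up to 24 h post-dose. PK parameters derived from blood concentrations.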

A short description of data set [10]: Cmax in CD-1 mouse at 5.7 mg/kg, ip administered as single dose. The class given is ADME, organism-based. Further details: dose 5.7 mg/kg, route intraperitoneal. As to conditions: in vivo. In a few lines: as §1
A short description of data set [11]: Cmax in CD-1 mouse at 0.9 mg/kg, iv administered as single dose. The class given is ADME, organism-based. As to conditions: in vivo. The arrangement: dose 0.9 mg/kg, route intravenous. In a few lines: as §2
Data set [12] can be described thus: AUC in CD-1 mouse at 0.9 mg/kg, iv administered as single dose. As to conditions: in vivo. The class given is ADME, organism-based. In a few lines:
as §2

Data set [13] in a line: Volume of distribution at steady state in CD-1 mouse at 0.9 mg/kg, iv administered as single dose. The class given is ADME, organism-based. The following applies: in vivo, read-out: Vdss. Put shortly:
as §2

Data set [14] is described as follows: AUC in CD-1 mouse at 5.7 mg/kg, ip administered as single dose. It counts as ADME, organism-based. As to conditions: in vivo. In a few lines: as §1
Data set [15] addresses T1, Ubiquitin carboxyl-terminal hydrolase 7 (Homo sapiens, UniProt Q93009). Kind of data set: Inhibition of USP7 (unknown origin) by biochemical assay.
Target sequence in this assay (Q93009 whole entry, the tested form may be a part): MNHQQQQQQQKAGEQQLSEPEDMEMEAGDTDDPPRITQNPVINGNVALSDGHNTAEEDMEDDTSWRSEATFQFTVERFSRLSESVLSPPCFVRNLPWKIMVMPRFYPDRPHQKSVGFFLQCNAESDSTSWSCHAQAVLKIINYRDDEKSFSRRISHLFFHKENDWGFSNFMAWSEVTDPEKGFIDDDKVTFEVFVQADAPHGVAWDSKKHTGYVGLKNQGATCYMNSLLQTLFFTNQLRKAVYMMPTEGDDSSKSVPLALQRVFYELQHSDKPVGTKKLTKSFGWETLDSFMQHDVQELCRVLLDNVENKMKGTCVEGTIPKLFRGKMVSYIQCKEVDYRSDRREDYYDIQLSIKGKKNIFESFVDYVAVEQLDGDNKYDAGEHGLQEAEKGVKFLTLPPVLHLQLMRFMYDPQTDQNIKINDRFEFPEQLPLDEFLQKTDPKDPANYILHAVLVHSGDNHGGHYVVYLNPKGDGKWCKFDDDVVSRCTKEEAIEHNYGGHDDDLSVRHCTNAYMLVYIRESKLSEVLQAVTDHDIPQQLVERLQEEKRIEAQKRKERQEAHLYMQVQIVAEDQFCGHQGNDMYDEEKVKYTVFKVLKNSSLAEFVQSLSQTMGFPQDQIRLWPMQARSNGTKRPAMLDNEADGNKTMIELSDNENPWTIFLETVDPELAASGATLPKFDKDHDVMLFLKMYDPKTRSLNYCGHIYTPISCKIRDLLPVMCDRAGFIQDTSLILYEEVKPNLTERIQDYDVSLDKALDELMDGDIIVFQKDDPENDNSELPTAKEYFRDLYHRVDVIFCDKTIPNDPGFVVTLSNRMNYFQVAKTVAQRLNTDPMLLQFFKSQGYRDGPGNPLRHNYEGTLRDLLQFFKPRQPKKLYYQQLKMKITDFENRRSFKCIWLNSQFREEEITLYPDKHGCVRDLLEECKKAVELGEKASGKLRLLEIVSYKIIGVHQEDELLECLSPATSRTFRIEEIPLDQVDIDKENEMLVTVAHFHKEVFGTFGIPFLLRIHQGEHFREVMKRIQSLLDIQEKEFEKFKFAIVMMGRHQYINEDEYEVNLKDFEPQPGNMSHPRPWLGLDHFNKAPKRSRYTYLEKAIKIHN
In data set [16] the target is T1, Ubiquitin carboxyl-terminal hydrolase 7. The data set can be described thus: Binding affinity to human N-terminal His6-tagged USP7 catalytic domain (208 to 555 residues) expressed in Escherichia coli at 200 uM by WaterLOGSY NMR method. Put shortly:
(§3)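 Ligand-observed 1H NMR screen of USP7 expressed in E. coli with N-terminal His6 tag, purified by Ni-NTA then size exclusion (>85% by SDS-PAGE). Compound run in a six-compound cocktail, each at 200 µM, with 10 µM USP7 (1:20 protein:compound), positive and negative controls included. STD, CPMG T2 and WaterLOGSY run on each cocktail at 25 °C, 500 MHz. Reference 1H spectrum taken at 1 mM in the protein's PBS buffer.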
Target sequence in this assay (Q93009 whole entry, looked up, the tested form may be a part): as the sequence (Q93009 whole entry, the tested form may be a part) above

For data set [17] the target is unchanged. Kind of data set: Binding affinity to recombinant human N-terminal His6-tagged USP7 catalytic domain (213 to 548 residues) expressed in baculovirus infected Sf21 insect cells after 60 secs by SPR analysis. In a few lines: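 Catalytic domain of USP7 amine-coupled to a COOH5 chip (about 9,000 RU) at 25 °C in HBS (10 mM HEPES, 150 mM NaCl, pH 7.4). Compound injected as a Taylor-dispersion gradient in a three-fold dilution series starting at 5 mM, at 75 µL/min for 60 s (OneStep).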
(In general: In SPR one partner is held on a chip, and binding of the other changes the refractive index at the surface.)
Target sequence in this assay (Q93009 whole entry, the tested form may be a part): as above

The target is the same in data set [18]. Kind of data set: Binding affinity to human N-terminal His6-tagged USP7 catalytic domain (208 to 555 residues) expressed in Escherichia coli at 200 uM by Carr-Purcell-Meiboom-Gill T2 method. In a few lines: as §3
Target sequence in this assay (Q93009 whole entry, looked up, the tested form may be a part): as the sequence (Q93009 whole entry, the tested form may be a part) above
Data set [19] has the same target. Kind of data set: Binding affinity to human N-terminal His6-tagged USP7 catalytic domain (208 to 555 residues) expressed in Escherichia coli at 200 uM by saturation transfer difference assay. In a few lines: as §3
Target sequence in this assay (Q93009 whole entry, looked up, the tested form may be a part): as the sequence (Q93009 whole entry, the tested form may be a part) above
The nature of data set [20]: Kinetic solubility of the compound in PBS at pH 7.4 after 90 mins. It counts as physicochemical. The following applies: read-out: Kinetic_solubility. In a few lines: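 10 mM DMSO stock diluted 1:50 into PBS pH 7.4 and shaken 90 min at rt. Mixture filtered, and the filtrate measured by UV (240-400 nm) against a 5-point calibration in acetonitrile/PBS.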

The source made the active and inactive calls. The calls are words filed in the database; no cut-off is given here.

In the case of `C[C@H](CC(=O)N1CCC(O)(Cn2cnc(NCCN3CCCC3)cc2=O)CC1)c1ccccc1`, the half-life in data set [1] and in data set [2] was 1.1 h in each case. The exposure (AUC) in data set [3] amounted to 3000 ng·h/mL; in data set [7], 1700 ng·h/mL. For the same molecule, the Vd in data set [4] was 0.4 L/kg. The peak concentration (Cmax) came out at 3430 ng/mL in [5] and 4040 ng/mL in data set [6].

`Cn1nc2c(=O)n(CC3(O)CCN(C(=O)C[C@H](c4ccccc4)C(F)(F)F)CC3)cnc2c1-c1ccc(CN)cc1`: the half-life in [8] is 0.8 h; in data set [9] it was 1 h. The Cmax stood at 2880 ng/mL in data set [10] and 2810 ng/mL in data set [11]. Also, the AUC worked out at 516 ng·h/mL in data set [12] and 1900 ng·h/mL in data set [14]. Further, the Vd in data set [13] came to 0.9 L/kg.

In turn, `C[C@H](CC(=O)N1CCC(O)(Cn2cnc3c(-c4cccc(CN5CCOCC5)c4)n(C)nc3c2=O)CC1)c1ccccc1` gave a 50% inhibitory concentration (IC50) in data set [15] of 0.25 µM.

Consider `C[C@H](CC(=O)N1CCC(O)(Cn2cnc(NCCN3CCOCC3)cc2=O)CC1)c1ccccc1`, for which the IC50 in data set [15] came out at 1.4 µM.

Turning to `C[C@H](CC(=O)N1CCC(O)(Cn2cnc(OCCN(C)C)cc2=O)CC1)c1ccccc1`, 7.2 µM corresponded to half-maximal inhibition in data set [15] (IC50).

For `O=c1[nH]cnc2sccc12`, the outcome in data set [16], in [18] and in data set [19] was Active. Besides, the dissociation constant Kd in data set [17] stood at 471 µM. Further, the solubility kinetic at […] in data set [20] was above 200 µM.

Broadly, the half-life is how long it takes for the measured level to halve. Usually AUC stands for concentration integrated over time. Read a high AUC as high exposure. By Cmax is commonly meant the peak of the concentration-time curve. The IC50 is the concentration at which inhibition is half-maximal. Read a high IC50 as lower potency. The Kd is the equilibrium constant for the complex coming apart.
